Assay results: ChEMBL document CHEMBL1147233, “Chemistry and structure-activity relationship of HIV-1 integrase inhibitor integracide B and related natural products” (J Nat Prod, 2003)

Columns and labels:
[1] = biological target: T1, Human immunodeficiency virus type 1 integrase (Human immunodeficiency virus 1, UniProt Q7ZJM1); assay: Inhibition of recombinant HIV1 integrase using unprocessed donor DNA by coupled assay
Procedure, shortened: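 Unprocessed donor DNA and inhibitor incubated with recombinant integrase together for 30 min, then target DNA added; strand-transfer product measured. Final DMSO 10%. IC50 from serial 2-fold dilutions in duplicate or triplicate; values without error limits are the average of these.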

[2] = biological target: T1, Human immunodeficiency virus type 1 integrase; assay: Inhibition of recombinant HIV1 integrase using preprocessed donor DNA treated after washing excess enzyme by strand transfer assay
Procedure, shortened: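 Integrase preincubated with preprocessed donor DNA, unbound enzyme washed off, then target DNA and inhibitor added together. Strand transfer product measured. Final DMSO 10%. IC50 from serial 2-fold dilutions run in duplicate or triplicate; values without error limits are the average of these.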

[3] = test system: Human immunodeficiency virus 1; assay: Antiviral activity against HIV1 infected in human H9 cells; format: functional; conditions: Human immunodeficiency virus 1, H9; read-out: CIC95
Procedure, shortened: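 Multiple-cycle viral spread assay in HIV-1-infected H9 T-lymphoid cells; value is CIC95, the concentration giving >95% protection from viral infection.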

[4] = biological target: Type II restriction enzyme EcoRI (Escherichia coli, UniProt P00642); assay: Inhibition of Escherichia coli ECOR1
Chain of Type II restriction enzyme EcoRI (P00642 whole entry): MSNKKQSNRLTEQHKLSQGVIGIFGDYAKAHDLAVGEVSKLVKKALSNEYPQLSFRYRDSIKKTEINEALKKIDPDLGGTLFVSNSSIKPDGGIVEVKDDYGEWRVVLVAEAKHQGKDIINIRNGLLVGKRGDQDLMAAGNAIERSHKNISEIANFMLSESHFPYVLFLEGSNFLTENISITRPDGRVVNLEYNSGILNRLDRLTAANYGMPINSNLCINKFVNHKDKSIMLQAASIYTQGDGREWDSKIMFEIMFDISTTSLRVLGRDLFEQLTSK

[5] = Inhibition of DNAse
[6] = biological target: T1, Human immunodeficiency virus type 1 integrase; assay: Inhibition of HIV1 integrase assessed as inhibition of 3'-end processing reaction
Procedure, shortened: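 Specific 3′-end processing of LTR donor-sequence oligonucleotide substrates, run with […]. IC₅₀ values without error limits are the average of duplicate or triplicate data sets.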

[7] = biological target: T1, Human immunodeficiency virus type 1 integrase; assay: Inhibition of HIV1 integrase-mediated preintegration complex formation by Southern blotting
Procedure, shortened: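 Preintegration complexes were isolated from HIV-1-infected cells, partially purified and used in an integration reaction. Products were analysed by Southern blotting and quantified by phosphorimaging. IC₅₀ values without error limits are the average of duplicate or triplicate data sets.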

[8] = biological target: T1, Human immunodeficiency virus type 1 integrase; assay: Inhibition of recombinant HIV1 integrase using preprocessed donor DNA by assembly assay
Procedure, shortened: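 Recombinant integrase and inhibitor were incubated with preprocessed donor DNA, unbound integrase was washed off, then target DNA was added. The read-out is the strand-transfer product. Final DMSO was 10%. IC₅₀ came from 2-fold dilution series run in duplicate or triplicate.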

T1 sequence (Q7ZJM1 whole entry): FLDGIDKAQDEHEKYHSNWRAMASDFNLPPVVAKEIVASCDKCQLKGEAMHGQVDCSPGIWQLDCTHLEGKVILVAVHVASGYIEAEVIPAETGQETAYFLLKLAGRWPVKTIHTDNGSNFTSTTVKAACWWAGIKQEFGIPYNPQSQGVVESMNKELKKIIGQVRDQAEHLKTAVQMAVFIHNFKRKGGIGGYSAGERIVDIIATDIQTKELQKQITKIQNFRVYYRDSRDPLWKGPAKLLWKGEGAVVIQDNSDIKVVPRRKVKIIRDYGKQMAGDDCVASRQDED

| SMILES | IC50 [1] [µM] | IC50 [2] [µM] | IC95 [3] [µM] | IC50 [4] [µM] | IC50 [5] [µM] | IC50 [6] [µM] | IC50 [7] [µM] | IC50 [8] [µM] |
| --- | --- | --- | --- | --- | --- | --- | --- | --- |
| C=C(CC[C@@H](C)[C@H]1CC=C2C3=C([C@@H](O)[C@H](OC(C)=O)[C@@]21C)[C@@]1(C)C[C@@H](OC(=O)CCC(=O)O)[C@H](O)C(C)(C)[C@@H]1CC3)C(C)C | 3 | 12 | 6 | > 50 | > 50 | – | – | – |
| C=C(CC[C@@H](C)[C@H]1CC=C2C3=C([C@@H](O)[C@H](OC(C)=O)[C@@]21C)[C@@]1(C)C[C@@H](O)[C@H](OS(=O)(=O)O)C(C)(C)[C@@H]1CC3)C(C)C [INTEGRACIDE A] | 4 | 9 | 25 | > 50 | > 50 | 5 | 50 | – |
| CC(=O)O[C@H]1[C@H](O)C2=C(CC[C@H]3C(C)(C)[C@@H](OS(=O)(=O)O)[C@H](OC(=O)CCCCCCCCCCCCCCCO)C[C@]23C)[C@@H]2CC[C@H]([C@H](C)CCC3(C(C)(C)O)CO3)[C@]21C (stereo partly specified) | 5.6 | 5.6 | > 50 | > 50 | > 50 | 2 | 50 | 12 |
| CC(=O)O[C@H]1[C@H](O)C2=C(CC[C@H]3C(C)(C)[C@@H](OS(=O)(=O)O)[C@H](OC(=O)CCCCCCCCCCCCCCCO)C[C@]23C)C2=CC[C@H]([C@H](C)CCC3(C(C)(C)O)CO3)[C@]21C (stereo partly specified) | 5 | 14 | 6 | > 50 | > 50 | 10 | – | – |
| C=C(CC[C@@H](C)[C@H]1CC=C2C3=C([C@@H](O)[C@H](OC(C)=O)[C@@]21C)[C@@]1(C)C[C@@H](O)[C@H](OC(=O)CCC(=O)O)C(C)(C)[C@@H]1CC3)C(C)C | 3 | 12 | 6 | > 50 | > 50 | 5 | – | – |
| C=C(CC[C@@H](C)[C@H]1CC[C@H]2C3=C([C@@H](O)[C@H](OC(C)=O)[C@]12C)[C@@]1(C)C[C@@H](O)[C@H](OS(=O)(=O)O)C(C)(C)[C@@H]1CC3)C(C)C | 5 | 15 | 50 | > 50 | > 50 | 5 | 30 | 10 |
| C=C(CC[C@@H](C)[C@H]1CC=C2C3=C([C@@H](O)[C@H](OC(C)=O)[C@@]21C)[C@@]1(C)C[C@@H](O)[C@H](OC(=O)c2ccccc2)C(C)(C)[C@@H]1CC3)C(C)C | > 80 | > 80 | – | > 50 | > 50 | – | – | – |
| C=C(CC[C@@H](C)[C@H]1CC=C2C3=C([C@@H](O)[C@H](OC(C)=O)[C@@]21C)[C@@]1(C)C[C@@H](OC(=O)CN)[C@H](O)C(C)(C)[C@@H]1CC3)C(C)C | 23 | > 50 | – | > 50 | > 50 | – | – | – |
| C[C@H](CCC(O)C(C)(C)O)[C@H]1CC[C@@]2(C)C3=C(CC[C@]12C)[C@@]1(C)C[C@@H](OC(=O)CC(C)(O)CC(=O)O)C(=O)C(C)(C)[C@@H]1CC3 (stereo partly specified) [CLAVARIC ACID] | 47 | 85 | – | > 50 | > 50 | – | – | – |
| C=C(CC[C@@H](C)[C@H]1CC=C2C3=C([C@@H](O)[C@H](OC(C)=O)[C@@]21C)[C@@]1(C)C[C@@H](OC(=O)CNC(=O)OCC2c4ccccc4-c4ccccc42)[C@H](OC(=O)CNC(=O)OCC2c4ccccc4-c4ccccc42)C(C)(C)[C@@H]1CC3)C(C)C | > 50 | > 50 | – | > 50 | > 50 | – | – | – |
